Data on 1 molecule can be found in ChEMBL document CHEMBL1275350, “First in class, potent, and orally bioavailable NADPH oxidase isoform 4 (Nox4) inhibitors for the treatment of idiopathic pulmonary fibrosis” (J Med Chem, 2010).

The nature of data set [1]: Intrinsic clearance in human liver microsomes assessed as per mg of protein at 0.5 uM. In kind it is ADME, Microsome. A digest of the protocol: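 Phase I stability assay in pooled liver microsomes (human: male and female; rat: male Sprague-Dawley). Microsomes at 0.5 mg/mL final in 0.1 M phosphate pH 7.4. Compound 0.5 μM final, 0.25% DMSO. Preincubated at 37 °C, reaction started with 1 mM NADPH. Sampled at 0, 5, 15, 30 and 45 min, with a 45 min minus-NADPH control. Methanol quench with internal standard, LC/MS-MS, intrinsic clearance calculated.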
A general note: Microsomes from liver hold many membrane-bound enzymes, among them those of drug oxidation.

Data set [2] in a line: Oral bioavailability in Sprague-Dawley rat at 10 mg/kg. In kind it is ADME, organism-based. To be noted: in vivo. A digest of the protocol: (§1)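 Parallel design in male rats, three per group. Group 1: 5 mg/kg iv in EDPW (10% EtOH, 10% DMA, 30% PG, 50% water). Group 2: 10 mg/kg oral in aqueous 0.5% CMC with 0.25% Tween 20. Carotid cannula blood drawn up to 24 h. Plasma measured by LC/MS/MS (LLOQ 1.00 ng/mL), noncompartmental analysis.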

Data set [3] concerns the target Phosphatidylinositol 4,5-bisphosphate 3-kinase catalytic subunit gamma isoform (Homo sapiens) (UniProt P48736). The data set is described as follows: Inhibition of PI3Kgamma at 10. The note with it: concentration not given here.
Data set [4] can be described thus: AUC (infinity) in Sprague-Dawley rat at 10 mg/kg, po. Further details: time infinity, dose 10 mg/kg, route oral. In kind it is ADME, organism-based. To be noted: plasma. The essentials: (§2)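 Parallel design with six male rats: three given 5 mg/kg iv in EDPW (10% EtOH, 10% DMA, 30% PG, 50% water), three given 10 mg/kg orally in aqueous 0.5% CMC with 0.25% Tween 20. Carotid cannula blood sampled up to 24 h. Plasma levels by LC/MS/MS (LLOQ 1.00 ng/mL). Noncompartmental analysis.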

Data set [5] has as its target Endothelin-1 receptor (Homo sapiens) (UniProt P25101). The data set is described as follows: Inhibition of human ET-A receptor at 10 uM.
Data set [6] has as its target MAO-B (Homo sapiens, UniProt P27338). The data set is described as follows: Inhibition of MAO-B at 10 uM.
Data set [7] is filed under the species Rattus norvegicus. In words: Inhibition of rat AMPK at 10 uM.
Data set [8] in a line: Inhibition of sodium channel at 10 uM.
For data set [9], the target named is NADPH oxidase 2 (Homo sapiens, UniProt P04839). In words: Inhibition of human NOX2 overexpressed in […] cell membrane assessed as ROS production by cell free assay in presence of NADPH. The essentials: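 Nox2 source: membranes from human polymorphonuclear cells, sonicated and collected at the 17/40% sucrose interface. ROS read by Amplex Red/HRP in PBS after NADPH addition, with compound at 1 nM–100 μM for 20 min at 37 °C. Background taken without membranes or agonist. Ki via Cheng-Prusoff, mean of ≥3 experiments in triplicate.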

Data set [10] concerns the target Phosphatidylinositol 4,5-bisphosphate 3-kinase catalytic subunit delta isoform (Homo sapiens) (UniProt O00329). In words: Inhibition of PI3Kdelta at 10. To be noted: concentration not given here.
Data set [11] has as its target Protein kinase C beta type (Homo sapiens) (UniProt P05771). In words: Inhibition of human PKCbeta at 10 uM.
For data set [12], the target named is Phosphatidylinositol 4,5-bisphosphate 3-kinase catalytic subunit alpha isoform (Homo sapiens) (UniProt P42336). In words: Inhibition of PI3Kalpha at 10. The note with it: concentration not given here.
The target of data set [13] is Cytochrome P450 2C9 (Homo sapiens, UniProt P11712). The data set is described as follows: Inhibition of human CYP2C9. In kind it is ADME. A digest of the protocol:
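Recombinant human CYP isoforms with isoform-specific probe substrates and NADPH. Compound at 0.1–25 μM, final DMSO 0.3%. Metabolites measured by mass spectrometry, except CYP1A2, which used a fluorescent metabolite. IC50 derived from the decrease in metabolite formation compared with vehicle control.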

The target of data set [14] is Nitric oxide synthase, inducible (Homo sapiens) (UniProt P35228). The data set is described as follows: Inhibition of iNOS at 10 uM.
Data set [15] is described as follows: Clearance in Sprague-Dawley rat at 5 mg/kg, iv. The note with it: in vivo. On the set-up: dose 5 mg/kg, route intravenous. In kind it is ADME, organism-based. The essentials: as §2
The target in data set [16] is Polyunsaturated fatty acid lipoxygenase ALOX12 (Homo sapiens) (UniProt P18054). The data set is described as follows: Inhibition of human 12-lipoxygenase at 10 uM.
For data set [17], the system named is Mus musculus. In words: Toxicity in mouse up to 1000 mg/kg, po over 2 weeks. In kind it is organism-based. The note with it: in vivo, 336 h. Further details: dose 1000 mg/kg, route oral. A digest of the protocol: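 Dose range finding in mice, given orally for 2 weeks at up to 1000 mg/kg.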
Data set [18] deals with MAP kinase p38 (Homo sapiens) (UniProt O15264+Q15759+Q16539+P53778). In words: Inhibition of human p38 MAP kinase at 10 uM. In kind it is protein assay.
In data set [19] the target is T1, NADPH oxidase 4 (Homo sapiens, UniProt Q9NPH5).
T1 sequence (Q9NPH5 whole entry): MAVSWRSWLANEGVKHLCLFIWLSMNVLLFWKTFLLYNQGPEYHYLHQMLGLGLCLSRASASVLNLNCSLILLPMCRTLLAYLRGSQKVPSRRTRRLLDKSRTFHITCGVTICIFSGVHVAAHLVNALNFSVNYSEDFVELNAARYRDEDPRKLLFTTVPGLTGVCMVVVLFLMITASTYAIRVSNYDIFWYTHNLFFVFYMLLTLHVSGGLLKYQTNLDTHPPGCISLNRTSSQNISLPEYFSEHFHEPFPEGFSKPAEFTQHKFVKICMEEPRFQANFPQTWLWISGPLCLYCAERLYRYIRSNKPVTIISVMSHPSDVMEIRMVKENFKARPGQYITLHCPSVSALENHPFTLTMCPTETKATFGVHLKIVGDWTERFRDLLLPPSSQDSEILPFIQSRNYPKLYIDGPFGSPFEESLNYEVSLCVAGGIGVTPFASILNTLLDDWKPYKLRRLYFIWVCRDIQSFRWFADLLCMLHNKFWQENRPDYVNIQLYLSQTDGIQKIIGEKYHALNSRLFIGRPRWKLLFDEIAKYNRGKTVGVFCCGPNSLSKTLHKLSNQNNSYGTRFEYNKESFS
The data set is described as follows: Inhibition of human NOX4 overexpressed in T-REx-293 cell membrane assessed as ROS production by cell free assay in presence of NADPH. To be noted: in the assay text read “T-REx-293 cell membrane” for “human PMN cell membrane”. A digest of the protocol: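 hNOX4 T-REx-293 cells induced with tetracycline (1 μg/mL, 24 h), sonicated in sucrose/NaCl/EGTA PBS buffer pH 7.4, membranes taken from a sucrose gradient. NADPH-triggered ROS measured by Amplex Red/HRP in PBS, with compound at 1 nM–100 μM, 20 min at 37 °C. Ki by Cheng-Prusoff from ≥3 triplicate experiments.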

Data set [20] is described as follows: Tmax in Sprague-Dawley rat at 10 mg/kg, po. In kind it is ADME, organism-based. On the set-up: dose 10 mg/kg, route oral. The note with it: in vivo. The essentials:
as §1

The nature of data set [21]: Genotoxicity in Salmonella Typhimurium at 100 uM by mini Ames test. In kind it is toxicity. To be noted: salmonella enterica subsp. enterica serovar typhimurium. In general terms: The Ames test detects mutagens through reverse mutation in bacteria.
Data set [22] is described as follows: Inhibition of chloride channel at 10 uM.
Data set [23] has as its target Polyunsaturated fatty acid lipoxygenase ALOX15 (Homo sapiens) (UniProt P16050). The data set is described as follows: Inhibition of 15-lipoxygenase at 10 uM.
Data set [24] in a line: Volume of distribution at steady state in Sprague-Dawley rat at 5 mg/kg, iv. In kind it is ADME, organism-based. On the set-up: dose 5 mg/kg, route intravenous. The note with it: in vivo, read-out: Vdss. A digest of the protocol:
as §1

MAO-B, sequence (P27338 whole entry): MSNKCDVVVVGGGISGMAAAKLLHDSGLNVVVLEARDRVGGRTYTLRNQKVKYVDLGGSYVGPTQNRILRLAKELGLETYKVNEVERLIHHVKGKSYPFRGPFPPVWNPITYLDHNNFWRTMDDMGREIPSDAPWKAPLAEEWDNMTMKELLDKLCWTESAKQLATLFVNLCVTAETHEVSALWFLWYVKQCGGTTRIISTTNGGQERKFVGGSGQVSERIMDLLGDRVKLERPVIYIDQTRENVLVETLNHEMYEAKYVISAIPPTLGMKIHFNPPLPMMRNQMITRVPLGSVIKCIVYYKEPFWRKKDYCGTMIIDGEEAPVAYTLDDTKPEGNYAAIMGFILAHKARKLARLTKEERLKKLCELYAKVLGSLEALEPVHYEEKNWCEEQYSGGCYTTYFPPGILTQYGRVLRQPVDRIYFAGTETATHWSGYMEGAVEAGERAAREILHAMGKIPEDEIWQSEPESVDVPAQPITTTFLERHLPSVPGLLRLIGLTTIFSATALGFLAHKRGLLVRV
Polyunsaturated fatty acid lipoxygenase ALOX15 (Homo sapiens), sequence (P16050 whole entry): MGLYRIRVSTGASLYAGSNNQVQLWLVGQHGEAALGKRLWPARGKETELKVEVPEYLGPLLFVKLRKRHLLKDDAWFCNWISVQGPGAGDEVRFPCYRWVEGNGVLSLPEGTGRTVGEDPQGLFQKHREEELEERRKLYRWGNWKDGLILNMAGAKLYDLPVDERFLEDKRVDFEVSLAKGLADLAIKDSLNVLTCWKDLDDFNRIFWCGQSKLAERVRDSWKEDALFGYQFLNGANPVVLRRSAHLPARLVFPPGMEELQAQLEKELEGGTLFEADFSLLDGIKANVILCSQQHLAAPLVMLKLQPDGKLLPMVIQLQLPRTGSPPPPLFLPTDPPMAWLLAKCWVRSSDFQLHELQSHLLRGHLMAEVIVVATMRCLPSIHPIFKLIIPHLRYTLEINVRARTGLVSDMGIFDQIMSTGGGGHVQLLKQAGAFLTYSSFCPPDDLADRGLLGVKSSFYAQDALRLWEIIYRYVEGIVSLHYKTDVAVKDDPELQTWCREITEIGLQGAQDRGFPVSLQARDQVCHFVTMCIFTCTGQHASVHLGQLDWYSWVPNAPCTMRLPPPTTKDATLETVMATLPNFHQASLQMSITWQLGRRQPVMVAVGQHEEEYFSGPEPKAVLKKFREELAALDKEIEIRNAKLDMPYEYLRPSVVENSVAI
Nitric oxide synthase, inducible (Homo sapiens), sequence (P35228 whole entry): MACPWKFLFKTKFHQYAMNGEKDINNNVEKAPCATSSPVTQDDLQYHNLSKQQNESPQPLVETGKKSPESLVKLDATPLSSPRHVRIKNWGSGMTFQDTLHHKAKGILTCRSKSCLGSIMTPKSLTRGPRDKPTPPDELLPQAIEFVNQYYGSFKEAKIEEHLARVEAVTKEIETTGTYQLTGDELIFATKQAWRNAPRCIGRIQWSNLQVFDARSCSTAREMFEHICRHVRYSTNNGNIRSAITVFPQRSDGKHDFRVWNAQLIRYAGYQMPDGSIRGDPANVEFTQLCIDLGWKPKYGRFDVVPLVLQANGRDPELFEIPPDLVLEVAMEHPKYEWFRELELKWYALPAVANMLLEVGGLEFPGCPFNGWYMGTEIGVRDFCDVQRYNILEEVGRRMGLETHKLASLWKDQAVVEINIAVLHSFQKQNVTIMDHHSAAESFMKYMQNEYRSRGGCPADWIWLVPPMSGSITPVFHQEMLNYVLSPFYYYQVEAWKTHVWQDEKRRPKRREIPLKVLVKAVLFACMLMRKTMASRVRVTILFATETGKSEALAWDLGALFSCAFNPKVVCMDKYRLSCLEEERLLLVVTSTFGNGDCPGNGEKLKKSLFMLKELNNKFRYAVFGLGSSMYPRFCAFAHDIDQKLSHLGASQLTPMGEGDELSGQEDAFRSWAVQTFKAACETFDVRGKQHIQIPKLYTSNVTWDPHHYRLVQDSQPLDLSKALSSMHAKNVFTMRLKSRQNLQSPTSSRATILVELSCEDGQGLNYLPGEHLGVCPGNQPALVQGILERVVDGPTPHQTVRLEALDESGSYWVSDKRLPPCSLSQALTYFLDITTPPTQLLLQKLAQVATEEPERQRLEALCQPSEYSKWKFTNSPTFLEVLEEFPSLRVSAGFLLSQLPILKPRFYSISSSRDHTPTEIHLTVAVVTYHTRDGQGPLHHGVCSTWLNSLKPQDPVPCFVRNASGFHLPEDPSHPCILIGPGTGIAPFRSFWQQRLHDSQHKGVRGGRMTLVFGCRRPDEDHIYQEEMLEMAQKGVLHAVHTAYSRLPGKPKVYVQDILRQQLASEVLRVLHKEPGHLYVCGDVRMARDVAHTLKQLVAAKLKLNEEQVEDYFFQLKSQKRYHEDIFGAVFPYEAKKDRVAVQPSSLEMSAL
Phosphatidylinositol 4,5-bisphosphate 3-kinase catalytic subunit gamma isoform (Homo sapiens), sequence (P48736 whole entry, looked up, canonical isoform): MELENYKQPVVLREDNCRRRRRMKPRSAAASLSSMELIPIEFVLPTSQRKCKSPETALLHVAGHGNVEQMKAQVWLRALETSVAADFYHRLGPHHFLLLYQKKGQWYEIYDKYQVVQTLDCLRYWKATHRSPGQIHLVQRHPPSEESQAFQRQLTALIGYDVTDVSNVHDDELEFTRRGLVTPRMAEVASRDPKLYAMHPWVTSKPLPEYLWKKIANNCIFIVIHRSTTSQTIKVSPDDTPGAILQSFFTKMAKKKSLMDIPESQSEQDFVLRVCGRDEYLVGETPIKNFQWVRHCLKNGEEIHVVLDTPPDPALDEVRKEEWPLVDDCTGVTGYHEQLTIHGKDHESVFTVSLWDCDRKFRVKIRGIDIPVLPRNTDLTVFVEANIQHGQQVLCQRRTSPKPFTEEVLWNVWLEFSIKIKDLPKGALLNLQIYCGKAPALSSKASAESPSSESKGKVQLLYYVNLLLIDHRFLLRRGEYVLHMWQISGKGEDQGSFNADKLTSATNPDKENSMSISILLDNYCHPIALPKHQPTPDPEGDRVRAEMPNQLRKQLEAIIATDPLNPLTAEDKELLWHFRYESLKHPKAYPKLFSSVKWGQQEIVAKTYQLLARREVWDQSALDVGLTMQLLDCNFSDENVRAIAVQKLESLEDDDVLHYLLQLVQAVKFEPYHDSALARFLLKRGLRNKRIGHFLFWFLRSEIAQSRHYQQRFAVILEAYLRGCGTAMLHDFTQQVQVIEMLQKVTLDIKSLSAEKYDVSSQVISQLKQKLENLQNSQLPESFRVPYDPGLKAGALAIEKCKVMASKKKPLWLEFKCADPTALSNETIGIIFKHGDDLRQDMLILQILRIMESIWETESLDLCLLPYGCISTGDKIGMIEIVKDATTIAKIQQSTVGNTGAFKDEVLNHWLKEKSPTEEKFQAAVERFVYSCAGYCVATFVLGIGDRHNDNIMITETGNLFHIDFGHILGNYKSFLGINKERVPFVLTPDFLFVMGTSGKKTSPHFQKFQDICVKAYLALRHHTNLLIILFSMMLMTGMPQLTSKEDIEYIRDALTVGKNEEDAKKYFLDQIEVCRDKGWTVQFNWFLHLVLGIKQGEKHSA
Phosphatidylinositol 4,5-bisphosphate 3-kinase catalytic subunit alpha isoform (Homo sapiens), sequence (P42336 whole entry, canonical isoform): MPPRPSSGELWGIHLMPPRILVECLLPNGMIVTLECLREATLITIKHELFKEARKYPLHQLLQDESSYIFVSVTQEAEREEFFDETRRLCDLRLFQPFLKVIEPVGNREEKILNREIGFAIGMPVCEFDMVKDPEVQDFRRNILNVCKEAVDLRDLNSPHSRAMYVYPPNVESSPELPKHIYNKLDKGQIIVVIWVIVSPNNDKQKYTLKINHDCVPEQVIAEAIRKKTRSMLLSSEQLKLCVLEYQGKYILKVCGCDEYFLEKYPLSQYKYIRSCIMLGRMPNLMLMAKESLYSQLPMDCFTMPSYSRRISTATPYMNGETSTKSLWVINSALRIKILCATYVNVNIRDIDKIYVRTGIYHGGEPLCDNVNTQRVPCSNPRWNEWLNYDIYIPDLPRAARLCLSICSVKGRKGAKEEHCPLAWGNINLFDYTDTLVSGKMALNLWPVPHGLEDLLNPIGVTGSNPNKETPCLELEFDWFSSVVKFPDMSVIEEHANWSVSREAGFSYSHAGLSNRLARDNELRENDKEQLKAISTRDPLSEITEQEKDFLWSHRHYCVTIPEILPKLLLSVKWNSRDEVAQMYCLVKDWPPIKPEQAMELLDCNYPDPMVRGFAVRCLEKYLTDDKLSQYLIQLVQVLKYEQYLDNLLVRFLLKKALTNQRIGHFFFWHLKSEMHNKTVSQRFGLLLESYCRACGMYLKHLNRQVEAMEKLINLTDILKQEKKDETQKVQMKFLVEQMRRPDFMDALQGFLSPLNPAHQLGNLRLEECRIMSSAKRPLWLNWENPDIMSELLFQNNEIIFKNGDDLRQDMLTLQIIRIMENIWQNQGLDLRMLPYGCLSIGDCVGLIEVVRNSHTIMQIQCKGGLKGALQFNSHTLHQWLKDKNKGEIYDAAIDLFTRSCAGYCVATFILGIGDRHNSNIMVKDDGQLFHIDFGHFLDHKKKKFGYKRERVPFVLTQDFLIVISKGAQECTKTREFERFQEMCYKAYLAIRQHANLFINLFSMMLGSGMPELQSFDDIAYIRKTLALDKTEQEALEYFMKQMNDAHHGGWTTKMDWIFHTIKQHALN
Cytochrome P450 2C9, sequence (P11712 whole entry, canonical isoform): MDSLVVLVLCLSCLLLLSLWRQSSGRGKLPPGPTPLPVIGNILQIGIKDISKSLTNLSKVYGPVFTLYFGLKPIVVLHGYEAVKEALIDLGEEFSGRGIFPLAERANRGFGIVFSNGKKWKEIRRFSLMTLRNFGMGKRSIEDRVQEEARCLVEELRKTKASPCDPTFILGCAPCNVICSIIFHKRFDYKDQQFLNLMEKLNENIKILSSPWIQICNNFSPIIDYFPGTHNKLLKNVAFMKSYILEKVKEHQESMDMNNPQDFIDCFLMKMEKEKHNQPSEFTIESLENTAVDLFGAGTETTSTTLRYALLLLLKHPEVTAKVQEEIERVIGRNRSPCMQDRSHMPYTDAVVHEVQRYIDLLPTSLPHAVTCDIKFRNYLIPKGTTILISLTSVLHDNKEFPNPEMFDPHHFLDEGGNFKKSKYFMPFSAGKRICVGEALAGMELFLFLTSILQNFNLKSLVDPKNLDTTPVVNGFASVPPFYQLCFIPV

As usually defined, the microsomal CLint is the capacity of the preparation to metabolise the compound, expressed as a volume cleared per time. In general, bioavailability refers to dose-corrected exposure relative to a reference, in per cent. For orientation: inhibition means the share of the control response that was lost under treatment. A low value points to a weak effect. A word on the AUC(0-inf): it is total exposure, with the tail of the curve extrapolated. A word on the Ki: it is the dissociation constant of the complex between target and ligand, obtained from inhibition or displacement. By IC50 is commonly meant the concentration needed to halve the response being measured. As a reminder, the clearance is a measure of how efficiently the substance is removed, as volume per time. A lower clearance goes with inefficient removal. For orientation: Tmax means the time at which the peak concentration occurs. Consider `Cc1c2c(=O)n(-c3ccccc3Cl)[nH]c2cc(=O)n1Cc1ccccn1`, for which the microsomal CLint at 0.5 µM in [1] is 24.8 µL/min/mg. In addition, the bioavailability in data set [2] worked out at 54%. Also, the inhibition worked out at 0% in data set [3]; 0% in data set [5]; 0% in [7]; 4% in [8]; 0% in data set [10]; 0% in data set [11]. In addition, the inhibition in data set [12] is 0%; in data set [14], 0%; in data set [16], 2%; in [18], 10%; in data set [22], 0%; in data set [23], 0%. Besides, in [4], the area under the curve AUC(0-inf) turned out to be 10900 ng·h/mL. 10 µM produced 0% inhibition in data set [6]. For the same molecule, the inhibitory constant (Ki) in [9] was determined as 1.53 µM; in data set [19], 0.165 µM. The same molecule yielded an IC50 in data set [13] above 25 µM. Also, the clearance in data set [15] is 7.83 mL/min/kg. For the same molecule, the Activity entry in data set [17] and in data set [21] was “Non-toxic” in each case. The Tmax in data set [20] was 1.5 h. Besides, the Vd in data set [24] came out at 1.08 L/kg.
